Screening results deposited in PubChem BioAssay by several laboratories.
UPR XBP1 act: adaptive UPR (XBP1) activation; CHO-XBP1 luciferase reporter, IRE1-XBP1 UPR activation, luminescence; percent of tunicamycin response, DMSO as zero; activation, % at 20 µM; 330,000 tested, 0.33% active; AID 463104;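 active means versus positive control, 20 µM dose yields 30% or more activation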;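 further: 100% = tunicamycin at 10 µg/mL and 0% = DMSO only wells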
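Material: CHO-XBP1 cells stably carrying IRE1-XBP1-driven luciferase reporter | Medium: F12 with 10% serum | Compound dosing: 20 µM single concentration, DMSO 1% | Incubation: Overnight seeding at 37 °C, 6 h compound treatment at 37 °C | Detection: Steady-Glo luminescence read | Read-out basis: % activation of reporter signal versus tunicamycin and DMSO controls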
Mdm2 MdmX PPI: disrupts the human Mdm2-MdmX interaction | O15151+Q00987 | SaOS-2 split-luciferase Mdm2/MdmX complementation, luminescence | inhibition, % at 8 µM | 330,000 tested, 3% active | AID 485346;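 active means inhibition of at least 50% at 8 µM in the primary screen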
Target sequence (O15151 whole entry, looked up): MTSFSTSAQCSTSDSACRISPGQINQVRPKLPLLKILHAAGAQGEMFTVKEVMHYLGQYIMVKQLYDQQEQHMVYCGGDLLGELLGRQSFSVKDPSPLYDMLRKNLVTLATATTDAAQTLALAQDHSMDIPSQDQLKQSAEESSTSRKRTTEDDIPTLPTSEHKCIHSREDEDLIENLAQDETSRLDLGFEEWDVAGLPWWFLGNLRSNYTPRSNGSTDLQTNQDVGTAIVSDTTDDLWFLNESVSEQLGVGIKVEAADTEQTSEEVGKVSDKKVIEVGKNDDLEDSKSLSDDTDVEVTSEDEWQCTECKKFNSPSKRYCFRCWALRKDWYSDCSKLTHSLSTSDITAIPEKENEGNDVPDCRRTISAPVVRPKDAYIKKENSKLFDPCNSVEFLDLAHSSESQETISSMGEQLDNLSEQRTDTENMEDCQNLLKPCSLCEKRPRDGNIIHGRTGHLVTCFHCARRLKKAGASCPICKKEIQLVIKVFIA
Target sequence (Q00987 whole entry, looked up): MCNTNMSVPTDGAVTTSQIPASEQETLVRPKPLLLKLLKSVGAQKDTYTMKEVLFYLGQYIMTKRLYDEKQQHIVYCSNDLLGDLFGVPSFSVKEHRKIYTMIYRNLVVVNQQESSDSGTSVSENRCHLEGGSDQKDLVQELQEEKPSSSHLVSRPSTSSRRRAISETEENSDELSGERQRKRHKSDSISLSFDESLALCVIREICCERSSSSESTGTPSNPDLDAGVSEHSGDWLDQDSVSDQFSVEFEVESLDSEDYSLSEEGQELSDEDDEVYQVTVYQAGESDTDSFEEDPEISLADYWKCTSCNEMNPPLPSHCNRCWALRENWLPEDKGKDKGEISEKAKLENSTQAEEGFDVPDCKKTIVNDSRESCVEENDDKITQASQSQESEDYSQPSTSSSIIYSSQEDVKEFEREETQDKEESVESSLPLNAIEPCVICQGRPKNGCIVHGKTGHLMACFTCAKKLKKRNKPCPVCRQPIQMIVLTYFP
CHOP UPR activ: activators of apoptotic arm of unfolded protein response (CHOP); CHO-CHOP luciferase reporter, UPR activation, luminescence; percent of tunicamycin response over DMSO baseline; activation, % at 10 µM; 330,000 tested, 0.34% active;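 active means at 10 µM dose, activation of 40% or more, normalized to positive control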;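 further: 100% = tunicamycin at 10 µg/mL and 0% = DMSO alone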
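System: CHO-CHOP luciferase reporter cell line | Buffer or medium: F12 medium containing 10% fetal bovine serum | Doses: One dose, 10 µM in 0.5% DMSO | Times: 6 h compound exposure at 37 °C after overnight seeding | Signal: Luciferase luminescence | Read-out: % activation vs tunicamycin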
Beta apoptosis: beta cell apoptosis inhibition. INS-1E cytokine-induced death, ATP luminescence, 48 h; percent of positive-control rescue, neutral wells zero. AID 435005. protection from apoptosis, % (test concentration not listed). 300,000 tested, 0.8% active;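 active means Every replicate reaches about 75%, or at least half do and their mean reaches it too, limit read from the data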;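 further: 0% = cytokine-treated negative control wells and 100% = positive control rescue; higher means more ATP so stronger rescue from cytokine killing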
SKKanGAS inh: inhibitors of SKKanGAS S. pyogenes growth in kanamycin (SK-promoter or general growth effect); 300,000 tested, 1.3% active; AID 1662; inhibition, % at 7.5 µM; BacTiter-Glo, 6 h;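 active means mean replicate score, as percent of positive control median, at least 50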;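 further: strain carries kanamycin resistance gene driven by streptokinase promoter and grows in 40 µg/ml kanamycin; loss of luminescence reflects streptokinase promoter inhibition or plain growth inhibition; 0% = median of DMSO wells and 100% = positive control at its reference dose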
CSC inhib: cancer stem cell inhibition; AID 2717; inhibition, % at 7.5 µM; 300,000 tested, 1.1% active; cancer stem cell-like cells viability, luminescence; in the data active means inhibition above about 75%; tested in HMLE shEcad cells
Mdm2-MdmX conf: confirmation of human Mdm2/MdmX interaction inhibitors | shares compounds with Mdm2 MdmX PPI | Mdm2-MdmX binding, luminescent assay | inhibition, % at 8 µM | 10,000 tested, 55% active; in the data active means inhibition above about 40%
Full FLuc ctr: full-length luciferase inhibition in Mdm2/MdmX counter-screen. 6,200 tested, 77% active. shares compounds with Mdm2 MdmX PPI. SaOS-2 full-length luciferase counterscreen, luminescence. AID 504607. inhibition, % at 8 µM;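 active means mean inhibition at 8 µM reaching about 37%, which flags the compound as non-specific, limit read from the data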;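 further: p53-null SaOS-2 cells with luciferase driven by a doxycycline-inducible promoter; compound on cells about two nights before reading with doxycycline added after day one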
The depositor's hits bear a star; . = no result given. Compounds with a hit are over-represented: about 4.8% of the library has one in this group of screens.

SMILES	UPR XBP1 act	Mdm2 MdmX PPI	CHOP UPR activ	Beta apoptosis	SKKanGAS inh	CSC inhib	Mdm2-MdmX conf	Full FLuc ctr
CCOc1ccc(Nc2ncnc3ccc([N+](=O)[O-])cc23)cc1	-2	69*	-1	0	3	7	71*	53*
COc1ccc(NC(=O)c2cc3ccccc3oc2=O)c(OC)c1	6	-10	11	-3	-4	8	.	.
CCOc1ccc(NC(=S)NNc2ccnc3cc(Cl)ccc23)cc1	-4	18	1	2	-12	.	.	.
COc1ccc(-c2oc(=O)c3cc(OC)c(OC)cc3c2C#C[C@]2(O)CC[C@H]3[C@@H]4CCc5cc(OC)ccc5[C@H]4CC[C@@]32C)cc1	-2	70*	2	-2	.	0	10	.
COc1ccc(CNC(=O)c2c(N)n(CCCN3CCOCC3)c3nc4ccccc4nc23)cc1	7	56*	2	42	14	83*	26	.
CCCCN(C(=O)C1CCCC1)c1c(N)n(Cc2ccccc2)c(=O)[nH]c1=O	-4	23	-1	-4	.	14	.	.
CCC1C(=O)N=C(SCC(=O)Nc2nc3ccccc3s2)NC1=O (stereo not drawn)	-2	72*	0	-2	-5	-21	18	.
CC(C)(C)c1ccc(OCCCC(=O)NNC(=O)c2ccccc2O)cc1	-1	58*	-1	.	2	32	66*	45*
CC(=O)Nc1nnc(CCS(=O)(=O)c2ccc(C)cc2)s1	1	14	-1	-1	-2	-14	.	.
COc1ccc(C2C(C#N)=C(N)Oc3cc(O)ccc32)cc1OC (stereo not drawn)	1	17	2	9	-5	-12	.	.
O=C1c2ccccc2-c2onc3ccc(Oc4ccccc4)c1c23	-10	96*	-2	.	17	.	63*	51*
C=C[C@@H]1c2c(F)cccc2N(S(=O)(=O)c2ccc(C)cc2)[C@H](c2ccc(C(=O)OC)cc2)C1(C#N)C#N	-2	14	1	5	.	15	.	.
COc1ccc(C2=NN(C(=O)COc3ncnc4ccccc34)C(c3ccco3)C2)cc1 (stereo not drawn)	-2	35	0	0	4	-1	.	.
Cc1ccc(S(=O)(=O)NC2=NCN(C(C)C)CN2)cc1	-2	15	-1	-4	0	-8	.	.
Cc1ccnc(NS(=O)(=O)c2ccc(-n3cccn3)cc2)c1	-4	2	-2	-4	-3	0	.	.
O=C(C[n+]1ccccc1)c1ccc(-c2ccccc2)cc1	-1	0	0	0	10	31	.	.
N#CCC(=O)N1CC2(CC(c3cccc(NC(=O)COc4ccc(Cl)cc4)c3)=NO2)C[C@@H]1C(N)=O (stereo partly drawn)	3	-7	-1	0	3	-6	.	.
O=C(Nc1nc(-c2ccccn2)cs1)c1cccc(-n2cnnn2)c1	-1	77*	-2	76*	53*	32	69*	26
Cc1ccc(NCc2ccc(O)c3ncccc23)cc1C	6	78*	2	4	7	-6	64*	48*
Cc1ccc(SCC(=O)NC(=O)NC2CCCC2)c(C)c1	1	0	-2	.	.	.	.	.
Nc1ncnc2c1ncn2[C@@H]1O[C@H](CNC(=O)[C@@H]2C[C@H](F)CN2)[C@@H](O)[C@H]1O	1	-17	2	.	.	.	.	.
COc1ccc(CNc2cc(C)nc3ccc(OC)cc23)cc1	4	52*	-1	18	-3	-5	28	.
CCN1C(=O)C(=O)c2cc(C)ccc21	9	21	2	-3	.	.	.	.
COc1ccccc1NC(=O)c1ccc(CN(c2cc(Cl)ccc2C)S(=O)(=O)c2ccccc2)cc1	-1	61*	-2	0	5	-1	33	.
COc1ccc(-c2cc3ccccc3oc2=O)cc1NC(=O)c1ccc(Br)o1	8	59*	3	10	5	-3	39	23
SMILES	UPR XBP1 act	Mdm2 MdmX PPI	CHOP UPR activ	Beta apoptosis	SKKanGAS inh	CSC inhib	Mdm2-MdmX conf	Full FLuc ctr
CC(C)OC(=O)c1sc2nc(-c3ccccc3)ccc2c1N	-1	52*	-1	4	-11	7	45*	180*
COc1cccc(N=Nc2c(N)[nH]n3c(=O)cc(-c4ccccc4)nc23)c1	-1	62*	9	26	110*	-8	34	.
Cc1nnn(-c2nonc2N)c1C(=O)N/N=C/c1ccccc1O	-1	56*	-1	85*	-3	24	61*	51*
CCc1nnc(NC(=O)CN2CCN(Cc3cccc(OC)c3)CC2)s1	-6	16	0	1	0	-1	.	.
CCCN(CC(=O)Nc1ccccc1OC)C(=O)Cc1ccc2c(c1)CCC2	-2	40	-2	0	.	.	.	.
COc1ccc(NC(=O)Cn2c3ccccc3c3nc4n(c(=O)c32)CCS4)cc1OC	-4	10	1	-2	6	-3	.	.
O=C(Nc1ccc(N2CCCCC2)c(S(=O)(=O)Nc2ccccc2Cl)c1)c1cccnc1	-2	30	0	4	.	63	.	.
CC1=NN(c2ccc(C)c(C)c2)C(=O)/C1=C\C=C\c1ccc([N+](=O)[O-])o1	1	77*	25	84*	9	-14	57*	41*
O=c1[nH]c(=O)n(Cc2ccccc2)c2nc(-c3ccco3)cc(C(F)(F)F)c12	11	53*	-3	10	3	16	27	.
Cc1c(Cc2ccccc2)c(=O)n2c([nH]c3ccccc32)c1C#N	-1	61*	-1	53	16	42	42*	57*
COc1cc2nc(Nc3ccc(F)cc3)nc(N)c2cc1OC	15	0	6	-2	-9	11	.	.
COc1ccc(NS(=O)(=O)c2cccc(C(=O)N/N=C(\C)c3ccncc3)c2)cc1	1	11	5	-3	-7	-7	.	.
COc1cc(-c2cc(C(=O)Nc3ccc(C)c(S(=O)(=O)N4CCOCC4)c3)c3ccccc3n2)cc(OC)c1OC	3	52*	3	-20	.	15	39	73*
Cc1cc(-c2ccc(C(C)C)c(S(=O)(=O)N3CCN(c4ccccn4)CC3)c2)on1	-7	63*	1	32	32	56	62*	52*
Cc1cccc(/N=C/c2c(O)n(Cc3ccc4c(c3)OCO4)c(=O)c3ccccc23)n1	0	53*	-1	-1	3	12	27	.
